Source: ChEMBL document CHEMBL1135602 (J Med Chem, 2002)
Where “and” joins values, the source holds several entries; their conditions need not be identical. Equal entries are not always repeated. Calls of active or inactive are those of the source. The calls are words filed in the database; no cut-off is given here.

How the values were obtained:
[1] = Safety ratio is cytotoxicity to KB cells/IC50 TM4.; assay type: toxicity, cell-based; details: human, KB cells (epidermoid carcinoma); read-out: Safety ratio
Outline: (§1)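 Ratio of the cytotoxicity IC50 (KB or BC cells, Skehan protocol) to the antiplasmodial IC50 against TM4/8.2 (wild-type DHFR). […] Label was added after 24 h and cultures ran a further 18-24 h.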

[2] = Safety ratio is cytotoxicity to KB cells/IC50 K1; assay type: toxicity, cell-based; details: human, KB cells (epidermoid carcinoma); read-out: Safety ratio
Outline: (§2)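 Safety ratio is the mammalian-cell cytotoxicity IC50 (vero, KB or BC cells) divided by the antiplasmodial IC50 against P. falciparum K1CB1 (C59R+S108N DHFR). Parasites were grown in human erythrocytes (1.5% suspension, 1-2% parasitemia) at 37 °C, 3% CO2, with drug dilutions at 0.1% DMSO final. After 24 h, [3H]hypoxanthine was added for a further 18-24 h. IC50 came from sigmoidal incorporation curves.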

[3] = Safety ratio is cytotoxicity to BC cells/IC50 TM4.; assay type: toxicity, cell-based; details: human, BC cells (breast cancer); read-out: Safety ratio; outline: as §1
[4] = system: Bifunctional dihydrofolate reductase-thymidylate synthase (Plasmodium falciparum K1), P13922 [UNDEFINED MUTATION]; assay: Ratio of Inhibition of the C59R+S108N mutant of dihydrofolate reductase (DHFR) to inhibition of wild type dihydrofolate reductase.
[5] = target: Bifunctional dihydrofolate reductase-thymidylate synthase (Plasmodium falciparum K1) (UniProt P13922); assay: Inhibition of the wild-type dihydrofolate reductase (DHFR) relative to Tmp
Outline: (§3)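 Assayed at 25 °C in 50 mM TES pH 7.0, 75 mM β-mercaptoethanol, 1 mg/mL BSA, with 100 µM H2folate and 100 µM NADPH. A340 was followed. Ki was derived from IC50 = Ki(1+[S]/Km), assuming competitive inhibition.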

Vero [6] = assay: (§4) Cytotoxicity by the selective inhibition against African green monkey kidney […] (vero cells).; assay type: functional, cell-based; details: Chlorocebus sabaeus
[7] = target: Bifunctional dihydrofolate reductase-thymidylate synthase (Plasmodium falciparum K1) (UniProt P13922); assay: Inhibition of the C59R+S108N mutant of dihydrofolate reductase (DHFR)relative to Tmp; outline: as §3
[8] = target: Bifunctional dihydrofolate reductase-thymidylate synthase (Plasmodium falciparum K1, UniProt P13922, S108N); assay: Inhibition of the S108N mutant of dihydrofolate reductase (DHFR)
Outline: (§5)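 Assay at 25 °C: 50 mM TES pH 7.0, 75 mM β-mercaptoethanol, 1 mg/mL BSA, 100 µM H2folate and 100 µM NADPH. NADPH oxidation followed at 340 nm. Ki derived from IC50 as Ki(1+[S]/Km), assuming competitive inhibition.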

[9] = system: Bifunctional dihydrofolate reductase-thymidylate synthase (Plasmodium falciparum K1), P13922 [UNDEFINED MUTATION]; assay: Ratio of Inhibition of the S108N mutant of dihydrofolate reductase (DHFR) to inhibition of wild type dihydrofolate reductase.
[10] = target: Bifunctional dihydrofolate reductase-thymidylate synthase (Plasmodium falciparum K1, UniProt P13922); assay: Inhibition of the C59R+S108N mutant of dihydrofolate reductase (DHFR); outline: as §5
BC = assay: Cytotoxicity against human breast cancer cells.; assay type: functional, cell-based
Plasmodium falciparum [11] = assay: In vitro antiplasmodial activity (IC50) against Plasmodium falciparum wtTM4/8.2; assay type: functional, organism-based
KB = assay: Cytotoxicity against human epidermoid carcinoma KB cell.; assay type: functional, cell-based
Plasmodium falciparum [12] = assay: Safety ratio as cytotoxicity in vero cells relative to IC50 TM4; assay type: functional
[13] = Safety ratio is cytotoxicity to BC cells/IC50 K1; assay type: toxicity, cell-based; details: human, BC cells (breast cancer); read-out: Safety ratio; outline: as §2
[14] = Safety ratio is cytotoxicity to vero cells/IC50 K1.; assay type: toxicity, cell-based; details: monkey, read-out: Safety ratio
Outline: (§6)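 Ratio of the cytotoxicity IC50 (vero, KB or BC cells, Skehan protocol) to the antiplasmodial IC50 against K1CB1 (C59R+S108N DHFR). […] Label was added at 24 h and cultures ran a further 18-24 h. Final DMSO was 0.1%.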

Plasmodium falciparum [15] = assay: IC50 ratio against Plasmodium falciparum K1CB1/TM4; assay type: functional
[16] = target: Bifunctional dihydrofolate reductase-thymidylate synthase (Plasmodium falciparum K1) (UniProt P13922); assay: Inhibition of S108N mutant dihydrofolate reductase (DHFR)relative to Tmp; outline: as §3
[17] = target: Bifunctional dihydrofolate reductase-thymidylate synthase (Plasmodium falciparum K1) (UniProt P13922); assay: Inhibition of the C59R+S108N mutant of dihydrofolate reductase (DHFR) relative to Pyr.; outline: as §3
Plasmodium falciparum [18] = assay: In vitro relative antiplasmodial activity (IC50) compared to Pyr against Plasmodium falciparum TM4/8.2 wild-type; assay type: functional
[19] = target: Bifunctional dihydrofolate reductase-thymidylate synthase (Plasmodium falciparum K1) (UniProt P13922); assay: (§7) Inhibition of the wild-type dihydrofolate reductase (DHFR) relative to Pyr.; outline: as §3
Plasmodium falciparum [20] = assay: Relative antiplasmodial activity (IC50) compared to Pyr against Plasmodium falciparum K1CB1 DHFR double-mutant (C59R/S108N); assay type: functional
[21] = target: Bifunctional dihydrofolate reductase-thymidylate synthase (Plasmodium falciparum K1) (UniProt P13922); assay: as §7; outline: as §3; remark: listed apart in the source
[22] = Safety ratio is cytotoxicity to BC cells/IC50 K1.; assay type: toxicity, cell-based; details: human, BC cells (breast cancer); read-out: Safety ratio; outline: as §6
[23] = target: Bifunctional dihydrofolate reductase-thymidylate synthase (Plasmodium falciparum K1) (UniProt P13922); assay: Inhibition of Plasmodium falciparum wild-type dihydrofolate reductase (DHFR) relative to Pyrimethamine.
Vero [24] = assay: as §4; details: Chlorocebus sabaeus
Dihydrofolate reductase = target: T1, Dihydrofolate reductase (Homo sapiens, UniProt P00374); assay: Cytotoxicity by selective inhibition against human dihydrofolate reductase (DHFR).
T1 sequence (P00374 whole entry): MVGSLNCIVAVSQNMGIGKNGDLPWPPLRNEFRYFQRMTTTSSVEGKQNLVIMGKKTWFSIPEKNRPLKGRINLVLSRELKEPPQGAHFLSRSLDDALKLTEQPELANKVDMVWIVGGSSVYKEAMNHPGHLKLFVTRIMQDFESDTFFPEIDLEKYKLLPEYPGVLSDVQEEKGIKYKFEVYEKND

[25] = Safety ratio is cytotoxicity to KB cells/IC50 K1.; assay type: toxicity, cell-based; details: human, KB cells (epidermoid carcinoma); read-out: Safety ratio; outline: as §6
[26] = target: T2, Dihydrofolate reductase (Homo sapiens) (UniProt P00374); assay: Cytotoxicity by selective inhibition against human dihydrofolate reductase (DHFR);NA is no inhibition
T2 sequence (whole entry): T1 sequence (P00374 whole entry)

Plasmodium falciparum [27] = assay: Relative antiplasmodial activity (IC50) compared to Tmp against Plasmodium falciparum K1CB1 DHFR double-mutant (C59R/S108N); assay type: functional
Plasmodium falciparum [28] = assay: In vitro relative antiplasmodial activity (IC50) compared to Tmp against Plasmodium falciparum TM4/8.2 wild-type; assay type: functional
[29] = Safety ratio is cytotoxicity to vero cells/IC50 KI.; assay type: toxicity, cell-based; details: monkey, read-out: Safety ratio; outline: as §2
[30] = target: Bifunctional dihydrofolate reductase-thymidylate synthase (Plasmodium falciparum K1) (UniProt P13922); assay: Inhibition of the S108N mutant of dihydrofolate reductase (DHFR) relative to Pyr.; outline: as §3
[31] = Safety ratio is cytotoxicity to vero cells/IC50 k1.; assay type: toxicity, cell-based; details: monkey, read-out: Safety ratio; outline: as §6
[32] = Safety ratio is cytotoxicity to vero cells/IC50 K1; assay type: toxicity, cell-based; details: monkey; outline: as §6

Chain of Bifunctional dihydrofolate reductase-thymidylate synthase (Plasmodium falciparum K1) (P13922 whole entry, looked up): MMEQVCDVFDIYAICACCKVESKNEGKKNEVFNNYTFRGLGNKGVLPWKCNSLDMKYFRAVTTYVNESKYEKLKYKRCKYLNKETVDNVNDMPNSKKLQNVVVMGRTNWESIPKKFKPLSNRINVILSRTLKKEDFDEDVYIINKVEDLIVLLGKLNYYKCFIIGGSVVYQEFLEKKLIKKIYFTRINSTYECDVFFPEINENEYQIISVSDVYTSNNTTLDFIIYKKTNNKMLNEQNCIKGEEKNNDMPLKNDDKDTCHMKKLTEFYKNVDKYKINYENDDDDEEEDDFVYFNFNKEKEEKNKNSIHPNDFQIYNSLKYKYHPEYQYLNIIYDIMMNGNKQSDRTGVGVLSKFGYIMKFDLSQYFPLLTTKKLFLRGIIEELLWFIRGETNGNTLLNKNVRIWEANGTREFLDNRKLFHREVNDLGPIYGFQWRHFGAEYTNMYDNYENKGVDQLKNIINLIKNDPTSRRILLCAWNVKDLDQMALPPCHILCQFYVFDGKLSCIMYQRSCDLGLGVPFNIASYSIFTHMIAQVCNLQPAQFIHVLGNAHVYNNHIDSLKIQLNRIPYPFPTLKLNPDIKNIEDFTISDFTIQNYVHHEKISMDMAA
Chain of Bifunctional dihydrofolate reductase-thymidylate synthase (Plasmodium falciparum K1, UniProt P13922, S108N) (P13922 whole entry, looked up, stated change not applied): as the sequence (P13922 whole entry, looked up) above
Chain of Bifunctional dihydrofolate reductase-thymidylate synthase (Plasmodium falciparum K1, UniProt P13922) (P13922 whole entry): as the sequence (P13922 whole entry, looked up) above
Chain of Bifunctional dihydrofolate reductase-thymidylate synthase (Plasmodium falciparum K1), P13922 [UNDEFINED MUTATION] (P13922 whole entry, looked up, stated change not applied): as the sequence (P13922 whole entry, looked up) above

| Structure (SMILES) | selectivity ratio [1] | selectivity ratio [3] | Ratio [4] | IC50 (Vero [6]) | Ki [8] | Ratio [9] | Ki [10] | IC50 (BC) | IC50 (Plasmodium falciparum [11]) | IC50 (KB) | Safety ratio (Plasmodium falciparum [12]) | selectivity ratio [14] | Ratio (Plasmodium falciparum [15]) | Relative activity [23] | selectivity ratio [25] | further results |
| --- | --- | --- | --- | --- | --- | --- | --- | --- | --- | --- | --- | --- | --- | --- | --- | --- |
| COc1cc(Cc2cnc(N)nc2N)ccc1OCCCc1ccccc1 | 24 | 11 | 24.5 | 200 µM | 0.0266 µM | 14.8 | 0.0442 µM | 32 µM | 3 µM | 72 µM | 67 | 17 | 3.9 |  |  | selectivity ratio [2]: 6; Relative activity [5]: 0.2; Relative activity [7]: 0.2; selectivity ratio [13]: 2.7; Relative activity [16]: 0.2 |
| CCc1nc(N)nc(N)c1-c1ccc(Br)cc1 |  |  | 148 |  | 0.0315 µM | 105 | 0.0443 µM |  | 0.05 µM |  |  |  | 500 |  |  | Relative activity [17]: 0.8; Relative activity (Plasmodium falciparum [18]): 0.6; Relative activity [19]: 0.5; Relative activity (Plasmodium falciparum [20]): 0.8; Relative activity [21]: 1.1 |
| CCCCCCc1nc(N)nc(N)c1-c1ccccc1 | 1880 | 4470 | 2.3 |  | 0.0012 µM | 4 | 0.0007 µM | 268 µM | 0.06 µM | 113 µM | 857 | 41 | 21.7 | 0.5 | 87 | selectivity ratio [22]: 206; IC50 (Vero [24]): 55 µM; Ki (Dihydrofolate reductase): 15 µM |
| CCOc1cc(Cc2cnc(N)nc2N)ccc1OCc1cc(OC)c(OC)c(OC)c1 |  |  |  | 34 µM |  |  |  | 139 µM |  | 102 µM |  |  |  |  |  | NI [26]: inactive |
| COc1cc(Cc2cnc(N)nc2N)ccc1OCc1cc(OC)c(OC)c(OC)c1 |  |  |  |  | 0.0062 µM |  | 0.0087 µM |  | 0.3 µM |  |  |  | 92.7 |  |  | Relative activity (Plasmodium falciparum [27]): 0.2; Relative activity (Plasmodium falciparum [28]): 0.04 |
| CCc1nc(N)nc(N)c1-c1ccc(C(C)(C)C)cc1 | 145 | 93.3 | 212 | 100 µM | 0.0662 µM | 110 | 0.127 µM | 56 µM | 0.6 µM | 87 µM | 172 |  | 6.5 |  | 22 | Relative activity [17]: 2.4; Relative activity (Plasmodium falciparum [18]): 7.5; selectivity ratio [29]: 26; selectivity ratio [22]: 14.4; Relative activity [30]: 2.3; Relative activity [19]: 1; Relative activity (Plasmodium falciparum [20]): 0.1 |
| Nc1nc(N)c(-c2cccc(Cl)c2)c(CCOCCCOc2ccccc2)n1 | 20 | 15 | 4.7 | 15 µM | 0.0018 µM | 4.5 | 0.0019 µM | 6.1 µM | 0.4 µM | 8.1 µM | 38 | 4.5 | 8.3 | 0.7 | 2.5 | selectivity ratio [13]: 1.8 |
| CCCOc1cc(Cc2cnc(N)nc2N)ccc1OCc1cc(OC)c(OC)c(OC)c1 |  |  |  | 13 µM |  |  |  | 56 µM |  | 180 µM |  |  |  |  |  | NI [26]: inactive |
| Nc1nc(N)c(-c2ccccc2)c(CCCc2ccccc2)n1 | > 2500 | > 2500 | 4.8 | > 50 µM | 0.0009 µM | 1.8 | 0.0024 µM | > 500 µM | 0.2 µM | > 500 µM | >250 | > 22 | 11.5 | 0.9 | > 217 | selectivity ratio [22]: > 217; NI [26]: inactive |
| Nc1ncc(Cc2ccc(OCCCOc3cc(Cl)c(Cl)cc3Cl)cc2)c(N)n1 |  |  | 43.4 | 45 µM | 0.0235 µM | 26.1 | 0.0391 µM | > 50 µM | 3 µM | > 50 µM | 15 and >17 |  | 1.2 |  |  | Relative activity [5]: 0.09; Relative activity [7]: 0.2; selectivity ratio [31]: 13; selectivity ratio [32]: 13; Relative activity [16]: 0.2 |
| COc1ccc(CCCc2nc(N)nc(N)c2-c2cccc(Cl)c2)cc1 |  |  | 2.7 | 3 µM | 0.004 µM | 1.8 | 0.006 µM | > 500 µM | 0.4 µM | 15 µM |  |  | 6.8 | 3.7 |  | Ki (Dihydrofolate reductase): > 5 µM |
